Source: ChEMBL document CHEMBL1152956, “Synthesis and cytotoxic activity of 5,6-heteroaromatically annulated pyridine-2,4-diamines” (Bioorg Med Chem, 2009)

Experiments:
5637 [1] = experiment: Growth inhibition of human 5637 cells at 20 uM after 96 hrs by crystal violet staining; assay type: functional; details: Homo sapiens, 5637, 96 h; read-out: GI
How it was run: (§1)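 This was a single-concentration screen. Actively dividing cells had 96 h continuous exposure to compound diluted 1000-fold from a DMSO solution into medium. Cells were fixed with glutaraldehyde and stained with crystal violet. Bound dye was redissolved in 70% ethanol and read at OD 570 nm. Growth inhibition was expressed against untreated controls.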

MCF7 [2] = experiment: Cytotoxicity against human MCF7 cells after 96 hrs by crystal violet staining; assay type: functional, cell-based; details: MCF7, 96 h
How it was run: (§2)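 Compounds were held as 20 mM DMSO stocks at -20 °C and serially diluted in DMSO to working solutions of 20, 10, 5.0, 2.50, 1.25 and […]. Five of these were diluted 1000-fold into medium, with DMSO-only controls. Dividing cells had 96 h continuous exposure, then glutaraldehyde fixation and crystal violet staining. Dye was redissolved in 70% ethanol and read at OD 570 nm. IC50 came from linear regression of log dose–response curves.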

RT-4 [3] = experiment: Growth inhibition of human RT4 cells at 20 uM after 96 hrs by crystal violet staining; assay type: functional; details: RT-4, 96 h, read-out: GI; how it was run: as §1
5637 [4] = experiment: Cytotoxicity against human 5637 cells after 96 hrs by crystal violet staining; assay type: functional, cell-based; details: Homo sapiens, 5637, 96 h; how it was run: as §2
A-427 [5] = experiment: Cytotoxicity against human A427 cells after 96 hrs by crystal violet staining; assay type: functional, cell-based; details: A-427, 96 h; how it was run: as §2
[6] = Growth inhibition of human LCLC-103H cells at 20 uM after 96 hrs by crystal violet staining; assay type: functional; details: read-out: GI; how it was run: as §1
A-427 [7] = experiment: Growth inhibition of human A427 cells at 20 uM after 96 hrs by crystal violet staining; assay type: functional; details: A-427, 96 h, read-out: GI; how it was run: as §1
DAN-G [8] = experiment: Growth inhibition of human DAN-G cells at 20 uM after 96 hrs by crystal violet staining; assay type: functional; details: read-out: GI; how it was run: as §1
MCF7 [9] = experiment: Growth inhibition of human MCF7 cells at 20 uM after 96 hrs by crystal violet staining; assay type: functional; details: MCF7, 96 h, read-out: GI; how it was run: as §1
RT-4 [10] = experiment: Cytotoxicity against human RT4 cells after 96 hrs by crystal violet staining; assay type: functional, cell-based; details: RT-4, 96 h; how it was run: as §2
DAN-G [11] = experiment: Cytotoxicity against human DAN-G cells after 96 hrs by crystal violet staining; assay type: functional, cell-based; how it was run: as §2
[12] = Cytotoxicity against human LCLC-103H cells after 96 hrs by crystal violet staining; assay type: functional, cell-based; how it was run: as §2

SMILES	inhibition of growth at 20 µM 5637 [1]	IC50 (MCF7 [2])	inhibition of growth at 20 µM (RT-4 [3])	IC50 5637 [4]	IC50 (A-427 [5])	inhibition of growth at 20 µM [6]	inhibition of growth at 20 µM (A-427 [7])	inhibition of growth at 20 µM (DAN-G [8])	inhibition of growth at 20 µM (MCF7 [9])	IC50 (RT-4 [10])	IC50 (DAN-G [11])	IC50 [12]
CN(C)c1cc(N)c2c3c(sc2n1)CCCC3	< 50%	> 20 µM	< 50%	> 20 µM	> 20 µM	< 50%	< 50%	< 50%	< 50%	> 20 µM	> 20 µM	> 20 µM
Cc1c(C)n(Cc2ccccc2)c2nc(N(C)C)cc(N)c12	–	13.1 µM	–	11.8 µM	12.5 µM	< 50%	–	< 50%	–	19.6 µM	> 20 µM	> 20 µM
C=CCn1c(-c2ccccc2)c(-c2ccccc2)c2c(N)cc(N(C)C)nc21	–	9.04 µM	–	16.9 µM	3.93 µM	< 50%	–	< 50%	–	12.1 µM	> 20 µM	> 20 µM
Cc1c(-c2ccccc2)sc2nc(N(C)C)cc(N)c12	–	13.6 µM	–	17.7 µM	15.3 µM	< 50%	–	–	–	6.19 µM	16.4 µM	> 20 µM
Nc1cc(N2CCCC2)nc2sc(-c3ccccc3)c(-c3ccccc3)c12	–	13.7 µM	< 50%	8.18 µM	8.76 µM	–	–	–	–	> 20 µM	8.17 µM	9.79 µM
Cc1oc2nc(N3CCCC3)cc(N)c2c1C	< 50%	> 20 µM	< 50%	> 20 µM	> 20 µM	< 50%	< 50%	< 50%	< 50%	> 20 µM	> 20 µM	> 20 µM
Cc1cc2c(N)cc(N(C)C)nc2nc1-c1ccccc1	–	11.7 µM	–	8.82 µM	11.8 µM	< 50%	–	–	–	5 µM	18.1 µM	> 20 µM
CN(C)c1cc(N)c2c3ccccc3n(C)c2n1	< 50%	> 20 µM	< 50%	> 20 µM	> 20 µM	< 50%	< 50%	< 50%	< 50%	> 20 µM	> 20 µM	> 20 µM
COc1ccc(Cn2c3nc(N(C)C)cc(N)c3c3ccc4ccccc4c32)cc1	< 50%	> 20 µM	< 50%	> 20 µM	> 20 µM	< 50%	< 50%	< 50%	< 50%	> 20 µM	> 20 µM	> 20 µM
CN(C)c1cc(N)c2c(-c3ccccc3)c(-c3ccccc3)sc2n1	–	16.2 µM	< 50%	10.1 µM	11.2 µM	–	–	–	–	> 20 µM	15.2 µM	10.6 µM
Cc1nc2nc(N(C)C)cc(N)c2cc1-c1ccccc1	< 50%	> 20 µM	< 50%	> 20 µM	–	< 50%	–	< 50%	< 50%	> 20 µM	> 20 µM	> 20 µM
Cc1oc2nc(N(C)C)cc(N)c2c1C	< 50%	> 20 µM	< 50%	> 20 µM	> 20 µM	< 50%	< 50%	< 50%	< 50%	> 20 µM	> 20 µM	> 20 µM
CN(C)c1cc(N)c2c(n1)[nH]c1c3ccccc3ccc12	–	7.52 µM	–	7.9 µM	6.58 µM	–	–	–	–	6.56 µM	9.84 µM	9.67 µM
CN(C)c1cc(N)c2c(n1)[nH]c1ccccc12	< 50%	> 20 µM	< 50%	> 20 µM	> 20 µM	< 50%	< 50%	< 50%	< 50%	> 20 µM	> 20 µM	> 20 µM
Nc1cc(N2CCCC2)nc2nc(-c3ccccc3)c(-c3ccccc3)cc12	–	4.08 µM	–	2.75 µM	4.33 µM	–	–	–	–	12 µM	6.34 µM	12.5 µM
Nc1cc(N2CCCC2)nc2oc(-c3ccccc3)c(-c3ccccc3)c12	–	14.7 µM	–	18.4 µM	13.8 µM	< 50%	–	< 50%	–	17.7 µM	> 20 µM	> 20 µM
CN(C)c1cc(N)c2c3ccc4ccccc4c3n(C)c2n1	< 50%	21.3 µM	–	> 20 µM	14.3 µM	< 50%	–	< 50%	–	12.9 µM	> 20 µM	> 20 µM
CN(C)c1cc(N)c2c(-c3ccccc3)c(-c3ccccc3)n(Cc3ccccc3)c2n1	< 50%	> 20 µM	< 50%	> 20 µM	–	< 50%	–	< 50%	< 50%	> 20 µM	> 20 µM	> 20 µM
COc1ccc(Cn2c3ccccc3c3c(N)cc(N(C)C)nc32)cc1	< 50%	> 20 µM	–	> 20 µM	> 20 µM	< 50%	< 50%	< 50%	< 50%	–	> 20 µM	> 20 µM
CN(C)c1cc(N)c2c3c(n(Cc4ccccc4)c2n1)CCCC3	–	–	–	–	–	< 50%	–	< 50%	–	–	> 20 µM	> 20 µM
CCOC(OCC)n1c2ccccc2c2c(N)cc(N(C)C)nc21	< 50%	> 20 µM	< 50%	> 20 µM	> 20 µM	< 50%	< 50%	< 50%	< 50%	> 20 µM	> 20 µM	> 20 µM
CN(C)c1cc(N)c2ccc3ccccc3c2n1	–	6.2 µM	–	10 µM	8.22 µM	–	–	–	–	7.82 µM	10.2 µM	8.93 µM
CN(C)c1cc(N)c2c(-c3ccccc3)c(-c3ccccc3)oc2n1	–	18.8 µM	< 50%	14.9 µM	14.6 µM	< 50%	–	< 50%	–	> 20 µM	> 20 µM	> 20 µM
CN(C)c1cc(N)c2cc(-c3ccccc3)c(-c3ccccc3)nc2n1	–	7.79 µM	–	8.03 µM	7.93 µM	–	–	–	–	14.4 µM	11.6 µM	13.7 µM
Cc1c2ccncc2c(C)c2c1[nH]c1ccccc12 [ELLIPTECINE]	–	0.43 µM	–	0.89 µM	0.89 µM	–	–	–	–	1.21 µM	–	0.8 µM
